# Measured values: article PMC8154207 (JACS Au, 2021)
# Several values for one entry are separate records, joined by “and”; a condition that tells them apart may be missing. Equal entries are not always repeated. Where two headings read alike, the source gives them in different places.
# Experiments:
# A549 cells [1] = assay: Mitochondrial membrane potential, TRME staining, flow cytometry; type: cell-based, human; conditions: 20 μM, 24 h (CCCP 20 μM, 1 h), FACS
# Method in brief: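 A549 cells were seeded at 1 × 10^5 per well, grown 24 h under normoxia, then exposed to compound for 24 h. After a PBS wash, cells were stained with TRME at 150 nM for 30 min; the positive control got CCCP before staining. Harvested cells were analysed by flow cytometry, excitation 488 and emission 575.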
# A549 cells [2] = assay: SRB cytotoxicity assay, 2D monolayer; type: cell-based, human; conditions: read-out: EC50 A549
# Method in brief: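 Cells were seeded in 96-well plates (A549 5000, A375 7000, MCF7 8000, MRC5 6000 cells/well) in OptiMEM with 2.4% FCS, then held 24 h at 37 °C, 7.0% CO2. Six concentrations were added in triplicate for 72 h. Plates were fixed with cold 10% TCA (4 °C, ≥4 h), stained with 0.6% SRB (30 min) and solubilized in 10 mM Tris; absorbance read at 510 nm. EC50 was taken versus untreated wells; three independent experiments, 95% CI.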
# [3] = target: Kv11.1 (hERG) potassium channel (Homo sapiens, UniProt Q12809); assay: [3H]dofetilide displacement assay on HEK293 Kv11.1 cell membranes; type: binding; conditions: tested concentration 10 μM
# Kv11.1 (hERG) potassium channel, sequence (Q12809 whole entry): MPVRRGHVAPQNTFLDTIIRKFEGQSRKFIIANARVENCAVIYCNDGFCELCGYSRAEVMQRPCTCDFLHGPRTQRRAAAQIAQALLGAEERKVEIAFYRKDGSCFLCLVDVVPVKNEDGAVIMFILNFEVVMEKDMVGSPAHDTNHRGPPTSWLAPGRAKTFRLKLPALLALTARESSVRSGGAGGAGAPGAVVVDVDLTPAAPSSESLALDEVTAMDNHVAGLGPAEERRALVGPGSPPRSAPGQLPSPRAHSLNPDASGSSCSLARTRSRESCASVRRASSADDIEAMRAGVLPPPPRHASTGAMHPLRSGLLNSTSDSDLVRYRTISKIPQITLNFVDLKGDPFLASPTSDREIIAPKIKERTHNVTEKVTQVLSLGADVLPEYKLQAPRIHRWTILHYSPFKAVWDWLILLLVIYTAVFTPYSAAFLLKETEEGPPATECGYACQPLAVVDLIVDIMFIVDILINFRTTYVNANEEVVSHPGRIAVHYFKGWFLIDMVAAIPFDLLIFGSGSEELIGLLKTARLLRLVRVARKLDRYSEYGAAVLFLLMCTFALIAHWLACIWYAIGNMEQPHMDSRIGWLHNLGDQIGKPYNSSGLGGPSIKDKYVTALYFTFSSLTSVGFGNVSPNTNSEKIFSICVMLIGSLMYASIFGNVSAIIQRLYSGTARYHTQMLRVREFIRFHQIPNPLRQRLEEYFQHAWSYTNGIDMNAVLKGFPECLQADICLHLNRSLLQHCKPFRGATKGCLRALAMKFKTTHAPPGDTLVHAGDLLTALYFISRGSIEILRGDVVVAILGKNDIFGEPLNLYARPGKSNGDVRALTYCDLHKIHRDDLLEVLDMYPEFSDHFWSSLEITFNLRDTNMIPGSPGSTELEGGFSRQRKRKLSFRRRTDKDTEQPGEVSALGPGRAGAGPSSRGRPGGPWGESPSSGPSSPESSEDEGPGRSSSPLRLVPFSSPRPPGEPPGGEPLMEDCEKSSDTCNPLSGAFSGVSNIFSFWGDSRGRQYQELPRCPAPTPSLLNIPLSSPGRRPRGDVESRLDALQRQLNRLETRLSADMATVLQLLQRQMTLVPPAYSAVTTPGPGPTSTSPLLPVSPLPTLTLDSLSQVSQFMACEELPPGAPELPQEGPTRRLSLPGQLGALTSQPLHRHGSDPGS
# Method in brief: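 HEK293 Kv11.1 membranes (30 μg protein) were loaded with 2 nM [3H]dofetilide at 15 °C for 90 min. Dissociation was started with 10 μM unlabeled dofetilide, without or with 10 μM test compound, for 10 min. Samples were filtered through GF/B, washed twice with ice-cold buffer and counted by scintillation. Binding (%) = 100% − [3H]dofetilide binding remaining.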
Compound,Influence on mitochondrial membrane potential (A549 cells [1]),"EC50 (A549 cells [2]; Homo sapiens, A549, 72 h)",Kv11.1 binding (100% - [3H]dofetilide binding remaining) [3],[3H]dofetilide binding remaining [3],"EC50 (A549 cells [2]; 2D monolayer, hypoxic (1% O2))"
"N#CC(C#N)=NNc1cccc(Cl)c1 [CCCP, carbonyl cyanide m-chlorophenyl hydrazone, reference compound]",dramatically reduced percentage of intact mitochondrial membranes,–,–,–,–
"c1cc(Nc2cc3ccccc3cn2)nc(-c2cccc(Nc3cc4ccccc4cn3)n2)c1 [H2biqbpy1, N6,N6′-di(isoquinolin-3-yl)-[2,2′-bipyridine]-6,6′-diamine]",–,> 200 µM,36% and 36 ± 4%,64 ± 4%,–
"c1cc(Nc2ccc3ccccc3n2)nc(-c2cccc(Nc3ccc4ccccc4n3)n2)c1 [H2biqbpy2, N6,N6′-di(quinolin-2-yl)-[2,2′-bipyridine]-6,6′-diamine]",–,12 µM,84% and 84 ± 4%,16 ± 4%,–
"N.N.[Cl][Pt][Cl] [cisplatin, reference compound]",–,–,–,–,24 µM
